The values that follow come from ChEMBL document CHEMBL1128714, “Synthesis and anti-HIV activity of 1,1'-dideoxygossypol and related compounds” (J Med Chem, 1995).

Some results are limits rather than exact numbers.

Experiment [1] concerns HeLa. Briefly: Highest concentration at which no visible changes in cell morphology or monolayer adhesion was detected. In kind it is functional, Homo sapiens.
The subject of experiment [2] is HeLa. In words: Compound was evaluated for the anti HIV activity in HT46c (HeLaT4+) cells as host cells for H9/HIV-IIIB strain of the HIV-1 virus; anti HIV activity masked by cytotoxicity. In kind it is functional, cell-based, Homo sapiens.
Experiment [3] has as its system HeLa. Briefly: Compound was evaluated for the anti HIV activity in HT46c (HeLaT4+) cells as host cells for H9/HIV-IIIB strain of the HIV-1 virus. In kind it is functional, cell-based. To be noted: Homo sapiens. The gist of the method:
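HT46c (HeLaT4+) cells were plated at 5×10^4 cells/well in RPMI 1640 with 10% FBS and attached overnight. They were infected with HIV-1 H9/HIV-IIIB at an input giving 100–200 foci/well in positive controls by day 3. Compound was tested at 0.01, 0.1, 1.0, 5.0 and 20 μM for 3 days at 37 °C, 5% CO2. Foci were counted by focal immunoassay on methanol-fixed monolayers, and EC50 was derived.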

`Cc1cc2c(C(C)C)c(O)c(O)c(C=O)c2cc1-c1cc2c(C=O)c(O)c(O)c(C(C)C)c2cc1C` showed a TC in the experiment with HeLa [1] greater than 1 µM. Moreover, the EC50 entry in the experiment on HeLa [2] was “anti HIV activity masked by cytotoxicity”. Turning to `Cc1cc2c(C(C)C)c(O)c(O)c(C(=O)O)c2cc1-c1cc2c(C(=O)O)c(O)c(O)c(C(C)C)c2cc1C`, the midpoint of the response in the experiment with HeLa [3], the EC50, lay at 0.7 µM. In addition, the TC in the experiment on HeLa [1] was greater than 5 µM. `Cc1ccc2c(C(=O)O)c(O)c(O)c(C(C)C)c2c1` gave a TC in the experiment on HeLa [1] greater than 20 µM. Turning to `Cc1ccc2c(C=O)c(O)c(O)c(C(C)C)c2c1`, the EC50 with HeLa [3] came to 20 µM. For the same molecule, in the experiment with HeLa [1], the TC was greater than 1 µM.

In general, EC50 refers to the concentration needed to bring the measured effect to its halfway point. A higher EC50 goes with a need for much substance.
